Here are results for 1 molecule from ChEMBL document CHEMBL3351316, “Scaffold hopping approach on the route to selective tankyrase inhibitors” (Eur J Med Chem, 2014).

SMILES strings stand for the structures. pIC50: −log10 of the molar value.

Assay [1] concerns the target Protein mono-ADP-ribosyltransferase PARP6 (Homo sapiens) (UniProt Q2NL67). Kind of assay: Inhibition of human recombinant PARP6 at 10 uM incubated for 1 hr using NAD+, biotinylated NAD+ and activated DNA by luminescence based assay. The essentials: (§1)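 Recombinant PARP enzyme reactions were run in duplicate for 1 h at rt on histone-coated plates in Tris·HCl pH 8.0 buffer with NAD+, biotinylated NAD+ and activated DNA. Detection used streptavidin-HRP for 30 min at rt, then a chemiluminescent developer. % inhibition = 100 − % activity, scaled between the no-compound (100%) and no-enzyme (0%) signals.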

The target in assay [2] is T1, Protein mono-ADP-ribosyltransferase PARP11 (Homo sapiens) (UniProt Q9NR21).
T1 sequence (whole entry): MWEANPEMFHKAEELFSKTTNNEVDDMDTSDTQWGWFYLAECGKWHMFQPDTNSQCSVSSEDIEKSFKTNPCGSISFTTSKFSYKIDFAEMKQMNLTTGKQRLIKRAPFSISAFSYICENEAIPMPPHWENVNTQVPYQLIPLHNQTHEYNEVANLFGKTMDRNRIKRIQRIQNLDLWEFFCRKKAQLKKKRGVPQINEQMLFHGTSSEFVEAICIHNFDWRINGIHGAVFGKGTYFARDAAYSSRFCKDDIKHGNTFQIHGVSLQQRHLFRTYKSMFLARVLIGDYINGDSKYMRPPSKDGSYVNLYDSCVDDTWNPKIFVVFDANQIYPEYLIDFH
Description: Inhibition of human recombinant PARP11 at 10 uM incubated for 1 hr using NAD+, biotinylated NAD+ and activated DNA by luminescence based assay. The essentials: as §1

The target of assay [3] is Protein mono-ADP-ribosyltransferase PARP14 (Homo sapiens) (UniProt Q460N5). Description: Inhibition of human recombinant PARP14 at 10 uM incubated for 1 hr using NAD+, biotinylated NAD+ and activated DNA by luminescence based assay. The essentials: as §1
Sequence of Protein mono-ADP-ribosyltransferase PARP14 (Homo sapiens) (Q460N5 whole entry): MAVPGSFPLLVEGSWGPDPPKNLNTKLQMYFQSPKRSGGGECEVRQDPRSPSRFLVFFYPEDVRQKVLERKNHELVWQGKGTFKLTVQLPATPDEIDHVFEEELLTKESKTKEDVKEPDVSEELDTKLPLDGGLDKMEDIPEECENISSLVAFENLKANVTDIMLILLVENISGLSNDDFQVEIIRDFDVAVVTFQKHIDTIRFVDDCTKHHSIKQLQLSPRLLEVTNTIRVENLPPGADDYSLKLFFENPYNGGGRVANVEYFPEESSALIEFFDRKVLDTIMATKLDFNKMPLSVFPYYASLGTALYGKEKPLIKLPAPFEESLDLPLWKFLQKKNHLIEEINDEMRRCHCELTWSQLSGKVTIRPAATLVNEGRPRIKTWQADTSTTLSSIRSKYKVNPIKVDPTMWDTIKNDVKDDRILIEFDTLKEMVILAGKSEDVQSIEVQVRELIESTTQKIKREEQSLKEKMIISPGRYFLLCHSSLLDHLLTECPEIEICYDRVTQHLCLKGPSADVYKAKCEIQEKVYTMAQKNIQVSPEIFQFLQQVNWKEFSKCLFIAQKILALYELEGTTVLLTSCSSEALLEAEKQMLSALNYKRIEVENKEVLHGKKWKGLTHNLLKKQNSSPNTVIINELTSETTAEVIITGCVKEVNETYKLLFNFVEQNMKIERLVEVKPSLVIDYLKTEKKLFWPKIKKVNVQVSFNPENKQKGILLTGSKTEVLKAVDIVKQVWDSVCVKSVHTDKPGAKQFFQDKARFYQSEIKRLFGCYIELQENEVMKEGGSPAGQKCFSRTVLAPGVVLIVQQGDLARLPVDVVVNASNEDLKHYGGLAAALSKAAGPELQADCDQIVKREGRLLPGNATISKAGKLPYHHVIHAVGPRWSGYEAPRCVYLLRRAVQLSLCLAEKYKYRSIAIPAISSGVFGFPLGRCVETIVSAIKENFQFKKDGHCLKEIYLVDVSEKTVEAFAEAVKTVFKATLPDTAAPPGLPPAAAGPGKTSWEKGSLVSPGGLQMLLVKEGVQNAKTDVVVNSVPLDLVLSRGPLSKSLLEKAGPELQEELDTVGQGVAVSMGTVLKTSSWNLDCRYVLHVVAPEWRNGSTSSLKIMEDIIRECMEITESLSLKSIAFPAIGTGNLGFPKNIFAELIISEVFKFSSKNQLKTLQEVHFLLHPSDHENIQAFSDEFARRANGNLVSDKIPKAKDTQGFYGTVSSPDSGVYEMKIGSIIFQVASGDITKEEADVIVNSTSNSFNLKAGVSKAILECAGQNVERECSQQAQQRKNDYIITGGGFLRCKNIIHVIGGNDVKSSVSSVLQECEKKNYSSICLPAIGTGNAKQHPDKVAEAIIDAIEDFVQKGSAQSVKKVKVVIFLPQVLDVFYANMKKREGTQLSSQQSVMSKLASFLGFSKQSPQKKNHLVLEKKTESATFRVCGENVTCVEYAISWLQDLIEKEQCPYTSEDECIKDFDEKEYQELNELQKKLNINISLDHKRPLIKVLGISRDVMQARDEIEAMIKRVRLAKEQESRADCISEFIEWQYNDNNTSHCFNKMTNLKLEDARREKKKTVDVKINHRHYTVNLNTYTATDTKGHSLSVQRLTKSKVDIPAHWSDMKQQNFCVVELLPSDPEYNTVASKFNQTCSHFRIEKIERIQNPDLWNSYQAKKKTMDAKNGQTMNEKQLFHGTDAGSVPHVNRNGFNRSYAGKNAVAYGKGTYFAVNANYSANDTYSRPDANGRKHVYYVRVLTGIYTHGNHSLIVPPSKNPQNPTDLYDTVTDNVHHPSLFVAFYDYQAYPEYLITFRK
In assay [4] the target is T2, Poly [ADP-ribose] polymerase tankyrase-1 (Homo sapiens, UniProt O95271).
T2 sequence (O95271 whole entry): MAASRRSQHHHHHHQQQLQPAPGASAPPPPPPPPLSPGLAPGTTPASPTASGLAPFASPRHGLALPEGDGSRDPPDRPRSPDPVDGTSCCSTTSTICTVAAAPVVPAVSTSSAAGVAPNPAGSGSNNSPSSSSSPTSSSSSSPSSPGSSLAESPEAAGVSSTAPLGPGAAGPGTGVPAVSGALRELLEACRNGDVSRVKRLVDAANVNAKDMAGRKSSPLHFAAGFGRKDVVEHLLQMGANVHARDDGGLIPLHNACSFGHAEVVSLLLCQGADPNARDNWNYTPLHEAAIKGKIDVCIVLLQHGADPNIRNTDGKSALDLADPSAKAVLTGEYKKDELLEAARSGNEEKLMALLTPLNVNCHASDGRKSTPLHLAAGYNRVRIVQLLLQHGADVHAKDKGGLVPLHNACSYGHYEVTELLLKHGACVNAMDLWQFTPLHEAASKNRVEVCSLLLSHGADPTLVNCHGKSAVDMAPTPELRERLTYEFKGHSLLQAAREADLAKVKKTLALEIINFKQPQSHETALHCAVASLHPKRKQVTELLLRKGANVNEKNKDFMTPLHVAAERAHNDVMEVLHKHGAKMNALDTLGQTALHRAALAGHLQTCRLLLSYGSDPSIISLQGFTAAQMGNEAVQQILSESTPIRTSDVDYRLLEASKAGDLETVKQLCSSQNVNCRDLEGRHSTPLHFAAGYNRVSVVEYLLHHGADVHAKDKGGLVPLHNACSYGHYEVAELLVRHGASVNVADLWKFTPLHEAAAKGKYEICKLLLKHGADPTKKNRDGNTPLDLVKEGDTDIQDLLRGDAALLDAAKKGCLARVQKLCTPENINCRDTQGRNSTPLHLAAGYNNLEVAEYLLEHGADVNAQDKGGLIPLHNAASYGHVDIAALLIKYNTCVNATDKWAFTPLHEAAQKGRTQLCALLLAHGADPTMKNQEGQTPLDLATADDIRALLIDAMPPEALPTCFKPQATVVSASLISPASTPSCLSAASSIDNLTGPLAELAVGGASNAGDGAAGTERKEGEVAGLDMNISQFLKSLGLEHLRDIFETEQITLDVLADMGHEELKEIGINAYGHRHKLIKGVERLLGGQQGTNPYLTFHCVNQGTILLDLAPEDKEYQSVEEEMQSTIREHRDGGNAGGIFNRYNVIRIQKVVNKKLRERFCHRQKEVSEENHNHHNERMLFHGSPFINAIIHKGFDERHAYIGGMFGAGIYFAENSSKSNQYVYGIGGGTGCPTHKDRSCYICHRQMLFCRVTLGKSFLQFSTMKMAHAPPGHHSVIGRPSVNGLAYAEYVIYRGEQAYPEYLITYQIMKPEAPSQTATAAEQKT
Description: Inhibition of GST-tagged human recombinant TNKS1 incubated for 1 hr using NAD+, biotinylated NAD+ and activated DNA by luminescence based assay.

Assay [5] deals with Poly [ADP-ribose] polymerase 2 (Homo sapiens) (UniProt Q9UGN5). Kind of assay: Inhibition of human recombinant PARP2 incubated for 1 hr using histone substrate at 1 uM by luminescence based assay. The essentials:
as §1

The target in assay [6] is T3, Protein mono-ADP-ribosyltransferase PARP12 (Homo sapiens) (UniProt Q9H0J9).
T3 sequence (whole entry): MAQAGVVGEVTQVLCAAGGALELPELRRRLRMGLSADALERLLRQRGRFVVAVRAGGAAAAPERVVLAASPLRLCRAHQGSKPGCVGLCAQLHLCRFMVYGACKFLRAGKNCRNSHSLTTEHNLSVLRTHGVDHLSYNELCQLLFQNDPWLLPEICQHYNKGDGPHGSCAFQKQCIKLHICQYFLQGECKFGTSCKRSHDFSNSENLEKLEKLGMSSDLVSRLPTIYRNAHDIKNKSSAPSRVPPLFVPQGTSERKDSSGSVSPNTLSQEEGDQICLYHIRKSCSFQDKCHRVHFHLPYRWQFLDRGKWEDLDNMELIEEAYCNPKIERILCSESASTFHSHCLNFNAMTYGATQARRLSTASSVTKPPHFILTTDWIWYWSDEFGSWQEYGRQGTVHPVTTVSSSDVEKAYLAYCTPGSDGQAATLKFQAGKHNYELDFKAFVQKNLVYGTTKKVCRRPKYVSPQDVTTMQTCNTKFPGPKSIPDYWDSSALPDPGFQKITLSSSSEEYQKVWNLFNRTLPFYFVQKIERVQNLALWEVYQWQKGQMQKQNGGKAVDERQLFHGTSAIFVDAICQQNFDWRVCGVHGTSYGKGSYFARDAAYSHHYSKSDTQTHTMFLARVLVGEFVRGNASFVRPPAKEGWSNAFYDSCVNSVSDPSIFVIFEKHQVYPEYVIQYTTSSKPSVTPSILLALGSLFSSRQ
Description: Inhibition of human recombinant PARP12 at 10 uM incubated for 1 hr using NAD+, biotinylated NAD+ and activated DNA by luminescence based assay. The essentials: as §1

Sequence of Protein mono-ADP-ribosyltransferase PARP6 (Homo sapiens) (Q2NL67 whole entry): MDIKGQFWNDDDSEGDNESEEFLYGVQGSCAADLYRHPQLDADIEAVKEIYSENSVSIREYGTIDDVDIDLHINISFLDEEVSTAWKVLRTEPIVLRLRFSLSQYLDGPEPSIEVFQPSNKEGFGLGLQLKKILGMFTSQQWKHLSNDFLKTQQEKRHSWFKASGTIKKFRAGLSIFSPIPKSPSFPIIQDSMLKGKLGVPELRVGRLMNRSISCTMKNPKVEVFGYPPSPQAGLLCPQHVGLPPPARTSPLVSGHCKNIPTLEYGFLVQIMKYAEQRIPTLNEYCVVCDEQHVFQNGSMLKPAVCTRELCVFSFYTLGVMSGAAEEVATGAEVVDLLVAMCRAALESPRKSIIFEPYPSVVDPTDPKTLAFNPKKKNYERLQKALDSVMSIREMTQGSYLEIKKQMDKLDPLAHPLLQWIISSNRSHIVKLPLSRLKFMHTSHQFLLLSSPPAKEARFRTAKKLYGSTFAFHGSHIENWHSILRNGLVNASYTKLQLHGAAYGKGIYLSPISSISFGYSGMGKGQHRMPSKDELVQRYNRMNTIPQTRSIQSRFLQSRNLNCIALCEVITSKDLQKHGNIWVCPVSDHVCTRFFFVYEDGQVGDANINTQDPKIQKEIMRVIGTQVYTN
Sequence of Poly [ADP-ribose] polymerase 2 (Homo sapiens) (Q9UGN5 whole entry): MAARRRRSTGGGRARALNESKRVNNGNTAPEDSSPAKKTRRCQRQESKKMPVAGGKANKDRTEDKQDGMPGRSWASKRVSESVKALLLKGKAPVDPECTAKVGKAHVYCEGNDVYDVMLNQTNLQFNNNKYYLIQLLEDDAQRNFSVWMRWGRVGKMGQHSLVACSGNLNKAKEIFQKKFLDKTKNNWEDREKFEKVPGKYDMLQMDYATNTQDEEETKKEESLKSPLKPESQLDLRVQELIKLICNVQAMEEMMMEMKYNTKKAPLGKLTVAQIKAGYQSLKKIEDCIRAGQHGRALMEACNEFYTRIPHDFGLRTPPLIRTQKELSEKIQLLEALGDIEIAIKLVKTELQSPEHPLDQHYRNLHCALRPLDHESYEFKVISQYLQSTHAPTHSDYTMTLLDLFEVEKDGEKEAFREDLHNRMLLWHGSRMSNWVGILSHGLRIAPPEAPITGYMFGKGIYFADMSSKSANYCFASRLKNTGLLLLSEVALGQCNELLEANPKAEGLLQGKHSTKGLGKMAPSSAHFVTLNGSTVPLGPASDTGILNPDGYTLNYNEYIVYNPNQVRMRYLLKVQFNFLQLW

On to `CC(C)(C)c1ccc(-c2nc3c(sc4ccccc43)c(=O)[nH]2)cc1`, for which the inhibition in assay [1] was found to be 6%; in assay [2] it was 10%; in assay [3] it was 0%; in assay [5] it was 4%; in assay [6], 14%. Further, the pIC50 in assay [4] was 7.67.
